Measurements published in ChEMBL document CHEMBL5696442, “Discovery of type II inhibitors of TGFβ-activated kinase 1 (TAK1) and mitogen-activated protein kinase kinase kinase kinase 2 (MAP4K2)” (J Med Chem, 2015).
Active and inactive are the calls of the source. No cut-off for these calls is given here.

Legend:
[1] = molecular target: Tyrosine-protein kinase HCK (Homo sapiens) (UniProt P08631); assay: Inhibition of HCK (unknown origin) at 10 uM by Ambit Kinomescan binding assay relative to control; values are per cent of control
[2] = molecular target: Mitogen-activated protein kinase kinase kinase 4 (Homo sapiens) (UniProt Q9Y6R4); assay: Inhibition of MAP3K4 K2 labeling site in human Huh-7 cells at 1 uM by KiNativ Profiling analysis relative to control; assay type: cell-based
[3] = molecular target: Serine/threonine-protein kinase N2 (Homo sapiens) (UniProt Q16513); assay: Inhibition of PKN2 Lys2 labeling site in human A-375 cells at 0.5 uM by KiNativ Profiling analysis relative to control; assay type: cell-based
[4] = molecular target: T1, Scaffold protein ILK (Homo sapiens) (UniProt Q13418); assay: Inhibition of ILK ACT labeling site in human Huh-7 cells at 10 uM by KiNativ Profiling analysis relative to control; assay type: cell-based
T1 sequence (whole entry): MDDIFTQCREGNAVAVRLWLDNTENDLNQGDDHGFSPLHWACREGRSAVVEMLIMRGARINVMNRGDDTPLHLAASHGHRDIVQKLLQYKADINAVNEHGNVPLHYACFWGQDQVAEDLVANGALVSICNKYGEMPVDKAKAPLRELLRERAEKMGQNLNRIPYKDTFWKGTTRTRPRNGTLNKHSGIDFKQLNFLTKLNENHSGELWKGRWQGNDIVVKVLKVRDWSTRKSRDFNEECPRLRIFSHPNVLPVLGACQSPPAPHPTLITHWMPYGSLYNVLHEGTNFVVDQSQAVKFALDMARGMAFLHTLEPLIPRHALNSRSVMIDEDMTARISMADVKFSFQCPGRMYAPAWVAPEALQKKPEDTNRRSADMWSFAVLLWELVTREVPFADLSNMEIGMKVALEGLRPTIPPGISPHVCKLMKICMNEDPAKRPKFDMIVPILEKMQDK

[5] = molecular target: T2, Phosphatidylinositol 5-phosphate 4-kinase type-2 gamma (Homo sapiens) (UniProt Q8TBX8); assay: Inhibition of PIP5K2C ATP labeling site harbouring VKELPTLKDMDFLNK in human Huh-7 cells at 10 uM by KiNativ Profiling analysis relative to control; assay type: cell-based
T2 sequence (whole entry): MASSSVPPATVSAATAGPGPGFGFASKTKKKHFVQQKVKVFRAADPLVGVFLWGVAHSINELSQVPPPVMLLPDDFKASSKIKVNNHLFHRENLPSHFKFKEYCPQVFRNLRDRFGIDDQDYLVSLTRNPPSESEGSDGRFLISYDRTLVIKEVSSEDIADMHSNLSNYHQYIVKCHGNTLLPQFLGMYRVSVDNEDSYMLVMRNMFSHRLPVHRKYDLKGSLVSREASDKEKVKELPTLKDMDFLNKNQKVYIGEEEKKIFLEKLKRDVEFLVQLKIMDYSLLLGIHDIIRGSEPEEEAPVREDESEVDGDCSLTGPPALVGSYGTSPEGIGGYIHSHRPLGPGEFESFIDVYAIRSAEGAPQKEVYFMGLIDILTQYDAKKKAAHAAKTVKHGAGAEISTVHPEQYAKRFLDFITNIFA

[6] = molecular target: Dual specificity protein kinase CLK3 (Homo sapiens) (UniProt P49761); assay: Inhibition of CLK3 (unknown origin) at 10 uM by Ambit Kinomescan binding assay
[7] = molecular target: Casein kinase I isoform delta (Homo sapiens) (UniProt P48730); assay: Inhibition of CK1 delta K2 labeling site in human Huh-7 cells at 10 uM by KiNativ Profiling analysis relative to control; assay type: cell-based
[8] = molecular target: T3, NUAK family SNF1-like kinase 1 (Homo sapiens) (UniProt O60285); assay: Inhibition of NuaK1 K2 labeling site in human Huh-7 cells at 10 uM by KiNativ Profiling analysis relative to control; assay type: cell-based
T3 sequence (whole entry): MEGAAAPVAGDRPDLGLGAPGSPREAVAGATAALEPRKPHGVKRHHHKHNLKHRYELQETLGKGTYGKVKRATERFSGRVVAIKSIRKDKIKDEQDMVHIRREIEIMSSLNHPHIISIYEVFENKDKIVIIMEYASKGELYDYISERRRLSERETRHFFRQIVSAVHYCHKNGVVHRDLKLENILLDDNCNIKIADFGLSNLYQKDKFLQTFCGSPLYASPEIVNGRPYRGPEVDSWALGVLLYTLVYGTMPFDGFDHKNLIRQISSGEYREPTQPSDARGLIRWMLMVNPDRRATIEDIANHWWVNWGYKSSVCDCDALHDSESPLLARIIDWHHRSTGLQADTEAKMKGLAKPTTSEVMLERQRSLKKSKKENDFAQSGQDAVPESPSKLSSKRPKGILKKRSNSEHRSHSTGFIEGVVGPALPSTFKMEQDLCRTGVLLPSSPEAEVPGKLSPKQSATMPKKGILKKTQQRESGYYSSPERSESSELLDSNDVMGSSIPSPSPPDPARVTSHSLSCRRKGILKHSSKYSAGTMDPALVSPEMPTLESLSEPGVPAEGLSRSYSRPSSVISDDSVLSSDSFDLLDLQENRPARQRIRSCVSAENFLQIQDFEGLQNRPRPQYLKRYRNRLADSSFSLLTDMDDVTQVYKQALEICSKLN

[9] = molecular target: Serine/threonine-protein kinase 10 (Homo sapiens) (UniProt O94804); assay: Inhibition of LOK (unknown origin) at 1 uM by Ambit Kinomescan binding assay relative to control; values are per cent of control
[10] = tested on: Tyrosine-protein kinase ABL1 (Homo sapiens), P00519 [Q252H]; assay: Inhibition of phosphorylated ABL1 Q252H mutant (unknown origin) at 1 uM by Ambit Kinomescan binding assay relative to control; values are per cent of control
[11] = molecular target: Cyclin-dependent kinase 7 (Homo sapiens) (UniProt P50613); assay: Inhibition of CDK7 Lys2 labeling site in human A-375 cells at 5 uM by KiNativ Profiling analysis relative to control; assay type: cell-based
[12] = molecular target: cAMP-dependent protein kinase catalytic subunit beta (Homo sapiens) (UniProt P22694); assay: Inhibition of PKAC beta (unknown origin) at 1 uM by Ambit Kinomescan binding assay relative to control
[13] = molecular target: T3, NUAK family SNF1-like kinase 1 (Homo sapiens); assay: Inhibition of ARK5 (unknown origin) at 1 uM by Ambit Kinomescan binding assay relative to control
[14] = molecular target: Ribosomal protein S6 kinase alpha-2 (Homo sapiens) (UniProt Q15349); assay: Inhibition of C-terminal RSK3 kinase domain 2 (unknown origin) at 1 uM by Ambit Kinomescan binding assay relative to control
Method in brief: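 In vitro ATP-site competition binding assay against a panel of over 420 kinases (KinomeScan), with compound tested at 10 or 1 μM.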

[15] = molecular target: Cyclin-dependent kinase 17 (Homo sapiens) (UniProt Q00537); assay: Inhibition of PCTAIRE2 PCTAIRE3 Lys1 labeling site in human Huh-7 cell lysate at 1 uM by KiNativ Profiling analysis relative to control; assay type: subcellular
[16] = molecular target: Cyclin-dependent kinase 2 (Homo sapiens) (UniProt P24941); assay: Inhibition of CDK2 Lys2 labeling site harbouring DLKPQNLLINTEGAIK in human Huh-7 cells at 1 uM by KiNativ Profiling analysis relative to control; assay type: cell-based

Chain of Cyclin-dependent kinase 17 (Homo sapiens) (Q00537 whole entry, looked up): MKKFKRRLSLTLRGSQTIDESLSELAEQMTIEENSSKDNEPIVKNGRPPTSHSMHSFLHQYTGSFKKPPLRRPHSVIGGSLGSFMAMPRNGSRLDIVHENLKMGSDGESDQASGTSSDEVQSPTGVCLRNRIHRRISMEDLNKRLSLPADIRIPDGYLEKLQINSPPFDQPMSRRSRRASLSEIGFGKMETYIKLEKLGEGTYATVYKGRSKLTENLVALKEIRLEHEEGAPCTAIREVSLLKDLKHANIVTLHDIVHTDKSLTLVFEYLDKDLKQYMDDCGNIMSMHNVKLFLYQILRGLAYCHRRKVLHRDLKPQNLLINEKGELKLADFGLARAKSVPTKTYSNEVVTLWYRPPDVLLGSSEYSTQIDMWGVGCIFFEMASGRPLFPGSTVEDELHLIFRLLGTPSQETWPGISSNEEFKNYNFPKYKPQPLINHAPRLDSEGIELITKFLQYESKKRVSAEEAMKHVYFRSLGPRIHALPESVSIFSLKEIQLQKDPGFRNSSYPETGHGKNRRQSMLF
Chain of Ribosomal protein S6 kinase alpha-2 (Homo sapiens) (Q15349 whole entry, the tested form may be a part): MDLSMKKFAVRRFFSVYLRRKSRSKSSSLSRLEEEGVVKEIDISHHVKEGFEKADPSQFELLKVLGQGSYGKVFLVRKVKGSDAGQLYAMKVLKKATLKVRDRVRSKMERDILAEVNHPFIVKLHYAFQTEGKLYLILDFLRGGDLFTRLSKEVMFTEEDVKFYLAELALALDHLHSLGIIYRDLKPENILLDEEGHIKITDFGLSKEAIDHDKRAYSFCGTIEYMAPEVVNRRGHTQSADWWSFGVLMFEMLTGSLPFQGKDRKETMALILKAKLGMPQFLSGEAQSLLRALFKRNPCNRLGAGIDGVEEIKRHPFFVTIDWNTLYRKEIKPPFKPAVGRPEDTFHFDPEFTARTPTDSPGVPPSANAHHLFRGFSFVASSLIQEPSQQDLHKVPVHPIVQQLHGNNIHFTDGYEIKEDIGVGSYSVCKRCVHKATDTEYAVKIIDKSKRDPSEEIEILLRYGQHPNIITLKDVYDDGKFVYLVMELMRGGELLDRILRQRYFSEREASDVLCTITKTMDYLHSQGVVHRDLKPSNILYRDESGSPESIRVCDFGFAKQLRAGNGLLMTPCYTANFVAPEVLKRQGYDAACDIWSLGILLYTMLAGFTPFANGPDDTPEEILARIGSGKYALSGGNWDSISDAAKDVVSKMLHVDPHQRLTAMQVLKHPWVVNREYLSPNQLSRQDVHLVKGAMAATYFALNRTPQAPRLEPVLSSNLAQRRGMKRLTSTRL
Chain of Serine/threonine-protein kinase N2 (Homo sapiens) (Q16513 whole entry, looked up): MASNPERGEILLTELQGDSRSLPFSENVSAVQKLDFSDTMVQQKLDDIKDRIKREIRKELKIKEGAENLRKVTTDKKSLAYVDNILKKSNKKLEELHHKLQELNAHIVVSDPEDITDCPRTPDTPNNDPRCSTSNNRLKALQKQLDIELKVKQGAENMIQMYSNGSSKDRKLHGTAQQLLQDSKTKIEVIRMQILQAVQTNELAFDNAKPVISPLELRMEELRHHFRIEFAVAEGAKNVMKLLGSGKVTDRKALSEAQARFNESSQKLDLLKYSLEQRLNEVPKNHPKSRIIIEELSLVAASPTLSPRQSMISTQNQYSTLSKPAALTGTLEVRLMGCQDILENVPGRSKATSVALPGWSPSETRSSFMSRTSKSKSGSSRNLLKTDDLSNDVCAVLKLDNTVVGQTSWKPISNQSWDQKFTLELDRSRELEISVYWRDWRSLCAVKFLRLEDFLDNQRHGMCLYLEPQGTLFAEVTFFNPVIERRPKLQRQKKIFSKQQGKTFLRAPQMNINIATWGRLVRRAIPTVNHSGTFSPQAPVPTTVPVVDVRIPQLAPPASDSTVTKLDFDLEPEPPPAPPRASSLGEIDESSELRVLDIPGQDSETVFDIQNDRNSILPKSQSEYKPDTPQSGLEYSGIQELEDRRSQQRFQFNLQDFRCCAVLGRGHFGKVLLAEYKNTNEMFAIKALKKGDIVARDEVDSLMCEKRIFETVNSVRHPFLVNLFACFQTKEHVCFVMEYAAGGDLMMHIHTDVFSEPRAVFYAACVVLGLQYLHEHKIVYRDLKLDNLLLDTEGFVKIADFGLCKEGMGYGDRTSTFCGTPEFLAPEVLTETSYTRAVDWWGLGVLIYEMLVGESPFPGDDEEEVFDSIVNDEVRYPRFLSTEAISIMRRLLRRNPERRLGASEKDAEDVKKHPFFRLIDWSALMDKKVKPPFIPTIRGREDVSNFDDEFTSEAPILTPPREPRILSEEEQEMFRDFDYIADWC
Chain of Mitogen-activated protein kinase kinase kinase 4 (Homo sapiens) (Q9Y6R4 whole entry): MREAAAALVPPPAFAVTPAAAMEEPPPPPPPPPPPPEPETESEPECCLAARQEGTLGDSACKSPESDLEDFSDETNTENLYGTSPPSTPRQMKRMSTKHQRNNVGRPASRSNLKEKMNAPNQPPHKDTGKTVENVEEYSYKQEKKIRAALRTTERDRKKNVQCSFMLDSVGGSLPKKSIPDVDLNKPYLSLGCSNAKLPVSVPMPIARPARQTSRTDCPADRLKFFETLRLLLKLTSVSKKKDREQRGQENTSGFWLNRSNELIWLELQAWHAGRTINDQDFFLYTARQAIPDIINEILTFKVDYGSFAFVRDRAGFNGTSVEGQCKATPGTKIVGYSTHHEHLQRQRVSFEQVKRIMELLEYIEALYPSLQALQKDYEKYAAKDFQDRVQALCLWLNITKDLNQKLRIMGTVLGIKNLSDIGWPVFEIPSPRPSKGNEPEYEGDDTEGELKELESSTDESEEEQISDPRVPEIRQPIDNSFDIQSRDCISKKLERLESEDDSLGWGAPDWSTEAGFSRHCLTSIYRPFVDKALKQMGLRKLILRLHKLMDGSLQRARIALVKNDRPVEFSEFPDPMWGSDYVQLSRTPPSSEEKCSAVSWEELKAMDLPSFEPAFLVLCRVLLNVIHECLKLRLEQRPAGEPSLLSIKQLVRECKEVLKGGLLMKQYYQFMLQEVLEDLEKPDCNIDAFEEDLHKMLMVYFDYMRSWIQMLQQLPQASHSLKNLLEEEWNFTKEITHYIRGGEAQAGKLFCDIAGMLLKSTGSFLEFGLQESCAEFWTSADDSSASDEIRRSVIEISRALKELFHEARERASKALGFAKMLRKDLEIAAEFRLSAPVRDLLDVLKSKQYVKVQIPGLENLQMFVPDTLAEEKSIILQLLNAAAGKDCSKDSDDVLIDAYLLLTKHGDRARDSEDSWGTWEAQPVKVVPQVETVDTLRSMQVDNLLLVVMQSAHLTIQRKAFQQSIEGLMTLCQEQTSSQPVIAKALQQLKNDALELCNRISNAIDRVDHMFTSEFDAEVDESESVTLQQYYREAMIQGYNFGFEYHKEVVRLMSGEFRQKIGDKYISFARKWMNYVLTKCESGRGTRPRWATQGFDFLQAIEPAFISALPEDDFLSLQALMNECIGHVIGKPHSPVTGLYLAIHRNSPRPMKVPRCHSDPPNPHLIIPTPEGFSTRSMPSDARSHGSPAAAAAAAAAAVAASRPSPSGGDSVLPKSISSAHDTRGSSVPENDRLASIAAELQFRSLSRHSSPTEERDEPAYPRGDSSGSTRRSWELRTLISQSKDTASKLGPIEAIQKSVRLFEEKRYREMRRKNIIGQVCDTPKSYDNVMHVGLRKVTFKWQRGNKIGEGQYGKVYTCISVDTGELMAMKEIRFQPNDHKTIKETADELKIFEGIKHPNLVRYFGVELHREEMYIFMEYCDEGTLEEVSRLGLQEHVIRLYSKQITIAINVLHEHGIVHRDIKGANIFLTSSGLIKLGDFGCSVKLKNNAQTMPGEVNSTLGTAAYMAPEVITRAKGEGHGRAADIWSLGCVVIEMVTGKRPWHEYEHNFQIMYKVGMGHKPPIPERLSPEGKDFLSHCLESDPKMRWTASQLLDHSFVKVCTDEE
Chain of Cyclin-dependent kinase 7 (Homo sapiens) (P50613 whole entry): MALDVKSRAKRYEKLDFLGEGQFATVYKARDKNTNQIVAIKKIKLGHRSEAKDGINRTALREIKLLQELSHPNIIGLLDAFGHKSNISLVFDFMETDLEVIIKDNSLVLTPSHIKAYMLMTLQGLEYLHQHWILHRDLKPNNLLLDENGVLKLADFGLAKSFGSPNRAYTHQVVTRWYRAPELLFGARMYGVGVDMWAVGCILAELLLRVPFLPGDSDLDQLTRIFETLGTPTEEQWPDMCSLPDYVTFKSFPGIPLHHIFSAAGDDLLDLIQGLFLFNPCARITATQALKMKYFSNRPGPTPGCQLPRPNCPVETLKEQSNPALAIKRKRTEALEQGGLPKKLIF
Chain of Tyrosine-protein kinase HCK (Homo sapiens) (P08631 2-526 limits assumed): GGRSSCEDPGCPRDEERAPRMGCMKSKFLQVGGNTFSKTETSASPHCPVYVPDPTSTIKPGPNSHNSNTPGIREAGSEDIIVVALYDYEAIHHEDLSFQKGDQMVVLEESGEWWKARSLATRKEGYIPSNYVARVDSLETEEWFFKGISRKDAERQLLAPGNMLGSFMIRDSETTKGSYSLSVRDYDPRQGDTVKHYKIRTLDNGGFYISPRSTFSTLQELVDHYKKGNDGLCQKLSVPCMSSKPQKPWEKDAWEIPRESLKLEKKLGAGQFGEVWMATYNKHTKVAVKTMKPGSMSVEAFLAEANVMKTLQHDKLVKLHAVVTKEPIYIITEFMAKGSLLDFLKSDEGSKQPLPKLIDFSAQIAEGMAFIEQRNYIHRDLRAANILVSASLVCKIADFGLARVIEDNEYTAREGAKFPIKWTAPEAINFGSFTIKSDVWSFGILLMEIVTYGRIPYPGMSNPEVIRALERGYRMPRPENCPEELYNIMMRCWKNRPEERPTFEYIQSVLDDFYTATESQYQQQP

What does the source list for `CCN1CCN(Cc2ccc(NC(=O)c3ccc(C)c(Oc4ccnc5[nH]ccc45)c3)cc2C(F)(F)F)CC1`?
percent of control [1]: 0.4%; inhibition [2]: -2.3%; inhibition [3]: -5.6%; inhibition [4]: -1.1%; inhibition [5]: 11.6%; inhibition [6]: inactive; inhibition [7]: 7.8%; inhibition [8]: 35.4%

How did the percent of control [9] turn out when `CCN1CCN(Cc2ccc(NC(=O)c3ccc(C)c(/C=C/c4cnc5[nH]ccc5c4OC)c3)cc2C(F)(F)F)CC1` was run?
The percent of control was 0%.

What about the percent of control [10] of the same compound?
The percent of control was 1.2%.

And the inhibition [11]?
Its inhibition is 38.7%.

What about the inhibition [12] of the same compound?
The inhibition was 76%.

What about the inhibition [13] of the same compound?
Its inhibition is 100%.

And the inhibition [14]?
Its inhibition is 67%.

How did the inhibition [15] turn out when `CNc1cc(Oc2cc(C(=O)Nc3cc(N4CCN(C)CC4)cc(C(F)(F)F)c3)ccc2C)ncn1` was run?
The inhibition was -9.5%.

What about the inhibition [16] of the same compound?
The inhibition was -0.4%.
